Measured values published in publication PMC3690701 (Bioorganic & medicinal chemistry, 2011).

Tests used:
[1] = biological target: human Pgp (Homo sapiens, UniProt P08183); conditions: for logIC50: fitted parameter±standard error, GraphPad Prism, R123 efflux, MDCKII-MDR1
[2] = test system: Pgp; conditions: cited from earlier work
[3] = test system: Pgp/BCRP at the BBB; conditions: mouse brain, unlabelled 1 0.1-10 mg/kg i.v.; cited from earlier work
[4] = test system: human BCRP; conditions: 3H-labelled tariquidar 1 nM, reversed by fumitremorgin C; cited from earlier work
[5] = test system: Pgp/BCRP at the BBB; assay: small-animal PET of [18F]4b in rats before/after unlabelled 1; format: in vivo, rat; conditions: 25 min after tracer injection, scanned 2 h after 1 (5 mg/kg), p=0.0002
In short: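 Naïve rats were kept under isoflurane (2.5% induction, 1.5–2% maintenance) at about 38°C, with femoral artery and vein catheters. The tracer was given as an i.v. bolus (33±3 MBq) in saline/EtOH/PEG300 (50/15/35). Arterial samples were gamma-counted, and whole-brain TACs were expressed as SUV. Groups were compared by 2-tailed Student's t-test.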

[6] = plasma protein binding by ultrafiltration; format: in vitro ADME, rat; conditions: 30 min at 37°C, n=3
In short: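 Fresh plasma from naïve rats was incubated with the 18F-labelled tracer for 30 min at 37°C. Bound and free tracer were then separated by ultrafiltration through centrifugal filter devices.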

[7] = format: in vivo, rat

Sequence of human Pgp (P08183 whole entry): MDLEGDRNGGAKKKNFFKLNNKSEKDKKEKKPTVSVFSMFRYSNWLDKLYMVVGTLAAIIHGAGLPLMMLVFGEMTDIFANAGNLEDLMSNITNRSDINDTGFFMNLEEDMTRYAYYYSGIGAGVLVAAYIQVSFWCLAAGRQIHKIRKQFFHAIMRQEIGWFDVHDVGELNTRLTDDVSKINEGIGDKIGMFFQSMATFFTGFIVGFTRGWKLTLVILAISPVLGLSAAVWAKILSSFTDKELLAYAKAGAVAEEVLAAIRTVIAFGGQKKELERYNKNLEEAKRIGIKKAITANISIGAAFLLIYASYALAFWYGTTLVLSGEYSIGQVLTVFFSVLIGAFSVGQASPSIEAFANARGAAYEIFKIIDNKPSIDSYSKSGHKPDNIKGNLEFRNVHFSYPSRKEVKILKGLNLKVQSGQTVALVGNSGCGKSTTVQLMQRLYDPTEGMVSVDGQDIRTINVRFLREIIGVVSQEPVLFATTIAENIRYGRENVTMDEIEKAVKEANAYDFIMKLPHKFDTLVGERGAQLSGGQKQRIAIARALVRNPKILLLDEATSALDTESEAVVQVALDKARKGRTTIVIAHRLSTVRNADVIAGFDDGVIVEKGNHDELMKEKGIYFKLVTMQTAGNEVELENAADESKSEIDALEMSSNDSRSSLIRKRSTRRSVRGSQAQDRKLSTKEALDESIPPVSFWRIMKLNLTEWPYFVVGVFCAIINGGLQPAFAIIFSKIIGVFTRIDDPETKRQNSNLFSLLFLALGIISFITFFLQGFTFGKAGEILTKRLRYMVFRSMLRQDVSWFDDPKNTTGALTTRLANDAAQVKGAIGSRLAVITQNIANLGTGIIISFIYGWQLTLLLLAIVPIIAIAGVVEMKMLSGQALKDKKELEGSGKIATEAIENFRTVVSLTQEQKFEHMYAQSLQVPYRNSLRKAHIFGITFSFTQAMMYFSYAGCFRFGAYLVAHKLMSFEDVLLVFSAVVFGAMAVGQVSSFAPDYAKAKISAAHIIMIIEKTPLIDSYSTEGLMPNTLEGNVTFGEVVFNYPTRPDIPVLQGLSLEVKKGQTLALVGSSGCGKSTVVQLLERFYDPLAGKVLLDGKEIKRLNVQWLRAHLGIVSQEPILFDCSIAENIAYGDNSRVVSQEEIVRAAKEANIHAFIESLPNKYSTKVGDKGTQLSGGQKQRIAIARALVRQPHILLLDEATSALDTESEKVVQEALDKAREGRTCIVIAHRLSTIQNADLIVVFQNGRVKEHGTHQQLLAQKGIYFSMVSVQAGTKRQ

COc1cc2c(cc1OC)CN(CCc1ccc(NC(=O)c3cc(F)cc4c(=O)c5cccc(OC)c5[nH]c34)cc1)CC2 [4e, N-(4-(2-(6,7-dimethoxy-1,2,3,4-tetrahydroisoquinolin-2-yl)ethyl)phenyl)-2-fluoro-5-methoxyacridone-4-carboxamide]
logIC50 [1]: −0.21±0.08

COc1cc2c(cc1OC)CN(CCc1ccc(NC(=O)c3ccc(Cl)c4c(=O)c5cccc(OC)c5[nH]c34)cc1)CC2 [4a, 1-Chloro-N-(4-(2-(6,7-dimethoxy-1,2,3,4-tetrahydroisoquinolin-2-yl)ethyl)phenyl)-5-methoxyacridone-4-carboxamide]
logIC50 [1]: 0.58±0.04

COc1cc2c(cc1OC)CN(CCc1ccc(NC(=O)c3cc(Cl)cc4c(=O)c5cccc(OC)c5[nH]c34)cc1)CC2 [4d, 2-Chloro-N-(4-(2-(6,7-dimethoxy-1,2,3,4-tetrahydroisoquinolin-2-yl)ethyl)phenyl)-5-methoxyacridone-4-carboxamide]
logIC50 [1]: 0.14±0.08

COc1cc2c(cc1OC)CN(CCc1ccc(NC(=O)c3cccc4c(=O)c5cccc(OC)c5[nH]c34)cc1)CC2 [compound 1, elacridar]
Maximal inhibitory effect (%) ([1]; human, pH 7.4): 100% | stimulation of ATPase activity [2]: does not stimulate | dose at which brain uptake of [11C]1 started to increase [3]: greater than 0.1 mg/kg | half-maximum effect dose for increase of [11C]1 brain uptake [3]: 1.55 mg/kg

COc1cc2c(cc1OC)CN(CCc1ccc(NC(=O)c3cc(OC)c(OC)cc3NC(=O)c3cnc4ccccc4c3)cc1)CC2 [tariquidar]
BCRP transport [4]: avid substrate of BCRP

COc1cc2c(cc1OC)CN(CCc1ccc(NC(=O)c3ccc([N+](=O)[O-])c4c(=O)c5cccc(OC)c5[nH]c34)cc1)CC2 [4c, N-(4-(2-(6,7-dimethoxy-1,2,3,4-tetrahydroisoquinolin-2-yl)ethyl)phenyl)-5-methoxy-1-nitroacridone-4-carboxamide]
logIC50 [1]: 0.21±0.07

COc1cc2c(cc1OC)CN(CCc1ccc(NC(=O)c3ccc([18F])c4c(=O)c5cccc(OC)c5[nH]c34)cc1)CC2 [[^18F]4b, 1-[^18F]fluoroelacridar]
brain activity uptake increase after unlabelled 1 (group 2 vs group 1) [5]: 9.5 times | protein-bound in rat plasma [6]: 98.0±1.7% | total radioactivity in brain in the form of unchanged tracer ([7]; rat brain extracts, 40 min after injection, HPLC): > 90% | total radioactivity in the form of unchanged tracer, HPLC of SPE fraction 3 ([7]; rat plasma, 40 min sample): 72±27%

COc1cc2c(cc1OC)CN(CCc1ccc(NC(=O)c3ccc(F)c4c(=O)c5cccc(OC)c5[nH]c34)cc1)CC2 [4b, N-(4-(2-(6,7-dimethoxy-1,2,3,4-tetrahydroisoquinolin-2-yl)ethyl)phenyl)-1-fluoro-5-methoxyacridone-4-carboxamide]
logIC50 [1]: 0.24±0.04 | IC50 times higher than 1 ([1]; human, pH 7.4): about 4 times
